Experimental data as given in ChEMBL document CHEMBL1152792, “Synthesis and anticonvulsant activity of amino acid-derived sulfamides” (J Med Chem, 2009).
Activity calls are given as the source filed them. No cut-off for these calls is given here.

Assays:
Mus musculus [1] = assay: Toxicity in albino mouse at 300 mg/kg, ip after 4 hrs by rotarod test; format: organism-based; set-up: dose 300 mg/kg, route intraperitoneal; conditions: in vivo
Summary of the method: (§1)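 Neurotoxicity was screened by the standardized rotarod test in the ADD phase I protocol. Adult male albino mice (18–23 g) received compound ip in 30% PEG 400 and 10% water at 0.01 mL/g. Animals were tested 0.5 and 4 h post-dose. Result scored as toxic/tested animals.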

Mus musculus [2] = assay: Toxicity in albino mouse at 100 mg/kg, ip after 0.5 hrs by rotarod test; format: organism-based; set-up: dose 100 mg/kg, route intraperitoneal; conditions: in vivo; summary of the method: as §1
Mus musculus [3] = assay: Anticonvulsant activity in albino mouse at 30 mg/kg, ip after 0.5 hrs by PTZ test; format: functional, organism-based; set-up: dose 30 mg/kg
Summary of the method: (§2)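 NIH Anticonvulsant Drug Development (ADD) program phase I screen in adult male albino mice (18–23 g). Compound given ip in 30% PEG 400 and 10% water at 0.01 mL/g body weight. Seizures were induced electrically (MES) or chemically (PTZ), and animals were tested 0.5 and 4 h after dosing. Result scored as protected/tested animals.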

Mus musculus [4] = assay: Toxicity in albino mouse at 100 mg/kg, ip after 4 hrs by rotarod test; format: organism-based; set-up: dose 100 mg/kg, route intraperitoneal; conditions: in vivo; summary of the method: as §1
Mus musculus [5] = assay: Anticonvulsant activity in albino mouse at 100 mg/kg, ip after 4 hrs by MES test; format: functional, organism-based; set-up: dose 100 mg/kg; summary of the method: as §2
Mus musculus [6] = assay: Anticonvulsant activity in albino mouse at 300 mg/kg, ip after 4 hrs by MES test; format: functional, organism-based; set-up: dose 300 mg/kg; summary of the method: as §2
Mus musculus [7] = assay: Toxicity in albino mouse at 30 mg/kg, ip after 4 hrs by rotarod test; format: organism-based; set-up: dose 30 mg/kg, route intraperitoneal; conditions: in vivo; summary of the method: as §1
Mus musculus [8] = assay: Anticonvulsant activity in albino mouse at 300 mg/kg, ip after 0.5 hrs by PTZ test; format: functional, organism-based; set-up: dose 300 mg/kg; summary of the method: as §2
Mus musculus [9] = assay: Anticonvulsant activity in albino mouse at 100 mg/kg, ip after 0.5 hrs by MES test; format: functional, organism-based; set-up: dose 100 mg/kg; summary of the method: as §2
Mus musculus [10] = assay: Toxicity in albino mouse at 300 mg/kg, ip after 0.5 hrs by rotarod test; format: organism-based; set-up: dose 300 mg/kg, route intraperitoneal; conditions: in vivo; summary of the method: as §1
Mus musculus [11] = assay: Anticonvulsant activity in albino mouse at 30 mg/kg, ip after 4 hrs by PTZ test; format: functional, organism-based; set-up: dose 30 mg/kg; summary of the method: as §2
Mus musculus [12] = assay: Anticonvulsant activity in albino mouse at 100 mg/kg, ip after 0.5 hrs by PTZ test; format: functional, organism-based; set-up: dose 100 mg/kg; summary of the method: as §2
Mus musculus [13] = assay: Toxicity in albino mouse at 30 mg/kg, ip after 0.5 hrs by rotarod test; format: organism-based; set-up: dose 30 mg/kg, route intraperitoneal; conditions: in vivo; summary of the method: as §1
Mus musculus [14] = assay: Anticonvulsant activity in albino mouse at 300 mg/kg, ip after 4 hrs by PTZ test; format: functional, organism-based; set-up: dose 300 mg/kg; summary of the method: as §2
Mus musculus [15] = assay: Anticonvulsant activity in albino mouse at 300 mg/kg, ip after 0.5 hrs by MES test; format: functional, organism-based; set-up: dose 300 mg/kg; summary of the method: as §2
Mus musculus [16] = assay: Anticonvulsant activity in albino mouse at 100 mg/kg, ip after 4 hrs by PTZ test; format: functional, organism-based; set-up: dose 100 mg/kg; summary of the method: as §2
Mus musculus [17] = assay: Anticonvulsant activity in albino mouse at 30 mg/kg, ip after 4 hrs by MES test; format: functional, organism-based; set-up: dose 30 mg/kg; summary of the method: as §2
Mus musculus [18] = assay: Anticonvulsant activity in albino mouse at 30 mg/kg, ip after 0.5 hrs by MES test; format: functional, organism-based; set-up: dose 30 mg/kg; summary of the method: as §2
Mus musculus [19] = species on record: Mus musculus; assay: Ratio of valproic acid ED50 to compound ED50 in albino mouse after 2 hrs by MES test; format: functional
Summary of the method: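 The compound ED50 came from ip dosing in male albino mice (six per dose) at the time of peak effect. The valproate ED50 was taken from earlier literature.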

Mus musculus [20] = assay: Anticonvulsant activity in ip dosed albino mouse after 2 hrs by MES test; format: functional
Summary of the method: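 Phase II quantitative MES test in adult male albino mice (18–23 g). Compound given ip in 30% PEG 400 and 10% water at 0.01 mL/g. Testing was done at the previously determined time of peak effect. Six mice per dose group; ED50 (dose protecting 50% of animals, μmol/kg) calculated from the dose–response curve.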

Compound	Activity (Mus musculus [1])	Activity (Mus musculus [2])	Activity (Mus musculus [3])	Activity (Mus musculus [4])	Activity (Mus musculus [5])	Activity (Mus musculus [6])	Activity (Mus musculus [7])	Activity (Mus musculus [8])	Activity (Mus musculus [9])	Activity (Mus musculus [10])	Activity (Mus musculus [11])	Activity (Mus musculus [12])	Activity (Mus musculus [13])	Activity (Mus musculus [14])	Activity (Mus musculus [15])	Activity (Mus musculus [16])	Activity (Mus musculus [17])	Activity (Mus musculus [18])	Ratio ED50 (Mus musculus [19])	ED50 (Mus musculus [20]) [µmol/kg]
COC(=O)CNS(=O)(=O)NCc1ccccc1	Non-toxic	Non-toxic	inactive	Non-toxic	inactive	inactive	Non-toxic	inactive	inactive	Non-toxic	inactive	inactive	Non-toxic	inactive	inactive	inactive	inactive	inactive	–	–
CCCC(CCC)CN(C(=O)OC(C)(C)C)S(=O)(=O)NCCC(=O)OC	Non-toxic	Non-toxic	inactive	Non-toxic	inactive	inactive	Non-toxic	inactive	inactive	Non-toxic	inactive	inactive	Non-toxic	inactive	inactive	inactive	inactive	inactive	–	–
CCCC(CCC)CNS(=O)(=O)NCC(=O)OC	Non-toxic	Non-toxic	inactive	Non-toxic	–	–	Non-toxic	inactive	–	Non-toxic	inactive	inactive	Non-toxic	inactive	–	inactive	inactive	inactive	7.3	139
CCCCNS(=O)(=O)NCCC(=O)OC	Non-toxic	Non-toxic	inactive	Non-toxic	–	–	Non-toxic	inactive	–	Non-toxic	inactive	inactive	Non-toxic	inactive	–	inactive	–	–	14.2	71
COC(=O)CNS(=O)(=O)NC(=O)OC(C)(C)C	Non-toxic	Non-toxic	inactive	Non-toxic	inactive	inactive	Non-toxic	inactive	inactive	Non-toxic	inactive	inactive	Non-toxic	inactive	inactive	inactive	inactive	inactive	–	–
COC(=O)CCNS(=O)(=O)NC(=O)OC(C)(C)C	Non-toxic	Non-toxic	inactive	Non-toxic	inactive	inactive	Non-toxic	inactive	inactive	Non-toxic	inactive	inactive	Non-toxic	inactive	–	inactive	inactive	inactive	–	–
COC(=O)CNS(=O)(=O)N(Cc1ccccc1)C(=O)OC(C)(C)C	Non-toxic	Non-toxic	inactive	Non-toxic	inactive	inactive	Non-toxic	inactive	inactive	Non-toxic	inactive	inactive	Non-toxic	inactive	inactive	inactive	inactive	inactive	–	–
